From ChEMBL document CHEMBL1122655, “Gamma-aminobutyric acid esters. 1. Synthesis, brain uptake, and pharmacological studies of aliphatic and steroid esters of gamma-aminobutyric acid” (J Med Chem, 1984)
Several values for one entry are separate records, joined by “and”; a condition that tells them apart may be missing. Identical values can stand only once.

Columns and labels:
Mus musculus [1] = experiment: Evaluation of General motor activity in mouse at dose 200 mg/kg; format: functional
In short: (§1)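 Male BALB-c mice (18-24 g) given compound ip in 25% propylene glycol/water. Each was monitored singly for 60 min in an electronic activity monitor. Cumulative activity was expressed as % of vehicle control; mean ± SEM, n = 6, t test.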

[2] = Partition coefficient in 1-octanol/water system measured using radio active compounds; format: physicochemical
In short: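 1-Octanol/water partition coefficient, measured with the 14C-labeled compounds.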

[3] = Partition coefficient in 1-octanol/water system; format: physicochemical
In short: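 1-Octanol/water partition coefficient determined with the U-14C-labeled esters, read by radioactivity.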

Mus musculus [4] = experiment: Anticonvulsant activity is the ability to increase the survival time of mouse ssubjected to bicuculline induced seizures at 24 hr after pretreament with compound (16 mg/kg, ip); format: functional
Mus musculus [5] = experiment: Evaluation of General motor activity in mouse 60 mins postinjection (ip) of 33 mg/kg*; format: functional; in short: as §1
Mus musculus [6] = experiment: Anticonvulsant activity is the ability to increase the survival time of mouse ssubjected to bicuculline induced seizures at 24 hr after pretreament with compound (30 mg/kg, ip); format: functional
[7] = target: GABA-A receptor; anion channel; experiment: Inhibition of [3H]GABA binding to synaptic membranes from rat cerebellum; format: tissue-based
In short: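 [3H]GABA (15 nM) binding to rat cerebellum synaptic membranes. At least two concentrations above and below IC50, each at least in triplicate. IC50 was obtained by fitting linearized transformations of the data.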

Mus musculus [8] = experiment: Anticonvulsant activity is the ability to delay the onset of bicuculline induced seizures in mouse at 24 hr after pretreament with compound (30 mg/kg, ip); format: functional
In short: (§2)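 Mice given test article ip 24 h before bicuculline (0.3 mg/kg sc). Latency to onset of generalized tonic-clonic seizures was recorded in seconds and expressed as % of saline control. Means ± SEM, n ≥ 6 per group.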

Mus musculus [9] = experiment: Uptake of the [14C]-compound in mouse liver 60 minutes after sc administration of 24 mg/kg.; format: functional; conditions: route subcutaneous, in the assay text read “mouse brain” for “mouse liver”
Rattus norvegicus [10] = organism: Rattus norvegicus; experiment: Enzymatic hydrolysis of cholesteryl [14C]-compound by Rat Brain Homogenate at 10 min; format: functional
In short: (§3)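 Cholesteryl-[14C]GABA ester (3 mg/mL) incubated at 37 °C with rat brain homogenate 10,000g supernatant (S1; 0.8 mg/mL protein). Aliquots were quenched with ethanol and run on silica TLC (CHCl3/MeOH/HOAc 18:6:1) to quantify unreacted substrate (nmol). Control was the initial substrate amount.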

Mus musculus [11] = experiment: Brain penetration index is the ratio of the uptake in brain/liver X 100, 5 min after sc administration of 24 mg/kg of the [14C]-compound.; format: functional; conditions: route subcutaneous
In short: (§4)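 [14C]-labeled ester injected sc into mice in 0.5 mL of 25% propylene glycol in water, killed at 5 min. Brain and liver were weighed and homogenized in SDS/6 M urea/EDTA phosphate solvent, pH 7.4, then counted by liquid scintillation. BPI = [brain]/[liver] × 100. Means ± SEM, n = 3.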

Mus musculus [12] = experiment: Evaluation of General motor activity in mouse 60 mins postinjection (ip) of 10 mg/kg; format: functional; in short: as §1
Mus musculus [13] = experiment: Anticonvulsant activity is the ability to delay the onset of bicuculline induced seizures in mouse at 24 hr after pretreament with compound (84 mg/kg, ip); format: functional; in short: as §2
Mus musculus [14] = experiment: Anticonvulsant activity is the ability to delay the onset of bicuculline induced seizures in mouse at 24 hr after pretreament with compound (16 mg/kg, ip); format: functional; in short: as §2
Mus musculus [15] = experiment: Uptake of the [14C]-compound in mouse liver 180 min after sc administration of 24 mg/kg.; format: functional; conditions: route subcutaneous, in the assay text read “mouse brain” for “mouse liver”
In short: (§5)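 [14C]-labeled ester injected sc into mice in 25% propylene glycol/water. At the stated time, brain and liver were homogenized in SDS/urea/EDTA phosphate solvent, pH 7.4, and counted by liquid scintillation. Uptake was calculated per gram tissue (nmol/g).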

Rattus norvegicus [16] = organism: Rattus norvegicus; experiment: Enzymatic hydrolysis of cholesteryl [14C]-compound by Rat Brain Homogenate at 30 min; format: functional; in short: as §3
Mus musculus [17] = experiment: Uptake of the [14C]-compound in mouse brain 5 minutes after sc administration of 24 mg/kg.; format: functional; conditions: route subcutaneous; in short: as §5
Mus musculus [18] = experiment: Anticonvulsant activity is the ability to increase the survival time of mouse ssubjected to bicuculline induced seizures at 24 hr after pretreament with compound (3 mg/kg, ip); format: functional
Mus musculus [19] = experiment: Uptake of the [14C]-compound in mouse liver 15 minutes after sc administration of 24 mg/kg.; format: functional; conditions: route subcutaneous, in the assay text read “mouse brain” for “mouse liver”; in short: as §5
Rattus norvegicus [20] = organism: Rattus norvegicus; experiment: Enzymatic hydrolysis of cholesteryl [14C]-compound by Rat Brain Homogenate at 60 min; format: functional; in short: as §3
Mus musculus [21] = experiment: Uptake of the [14C]-compound in mouse liver 5 minutes after sc administration of 24 mg/kg.; format: functional; conditions: route subcutaneous; in short: as §5
Mus musculus [22] = experiment: Evaluation of General motor activity in mouse 60 mins postinjection (ip) of 3 mg/kg; format: functional; in short: as §1
Mus musculus [23] = experiment: Anticonvulsant activity is the ability to delay the onset of bicuculline induced seizures in mouse at 24 hr after pretreament with compound (3 mg/kg, ip); format: functional; in short: as §2
Mus musculus [24] = experiment: Evaluation of General motor activity in mouse 60 mins postinjection (ip) of 60 mg/kg; format: functional; in short: as §1
Mus musculus [25] = experiment: Evaluation of General motor activity in mouse 60 mins postinjection (ip) of 128 mg/kg; format: functional; in short: as §1
Mus musculus [26] = experiment: Uptake of the [14C]-compound in mouse liver 5 minutes after sc administration of 74 mg/kg.; format: functional; conditions: route subcutaneous
In short: (§6)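 Mice were given the 14C-labeled compound sc in 25% propylene glycol in water and killed at 5 min. Liver was removed, weighed and homogenized in 1% SDS in 6 M urea with 19 mM EDTA and 0.03 M phosphate, pH 7.4. Homogenate aliquots were counted by liquid scintillation, and uptake per gram of tissue was calculated. Mean ± SEM, n = 3.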

Mus musculus [27] = experiment: Brain penetration index is the ratio of the uptake in brain/liver X 100, 5 min after sc administration of 74 mg/kg of the [14C]-compound.; format: functional; conditions: route subcutaneous; in short: as §4
Mus musculus [28] = experiment: Uptake of the [14C]-compound in mouse brain 5 minutes after sc administration of 74 mg/kg.; format: functional; conditions: route subcutaneous; in short: as §5
Mus musculus [29] = experiment: Uptake of the [14C]-compound in mouse brain 5 minutes after sc administration of 41 mg/kg.; format: functional; conditions: route subcutaneous; in short: as §5
Mus musculus [30] = experiment: Uptake of the [14C]-compound in mouse brain 15 minutes after sc administration of 41 mg/kg.; format: functional; conditions: route subcutaneous; in short: as §5
Mus musculus [31] = experiment: Evaluation of General motor activity in mouse 60 mins postinjection (ip) of 16 mg/kg; format: functional; in short: as §1
Mus musculus [32] = experiment: Uptake of the [14C]-compound in mouse liver 5 minutes after sc administration of 41 mg/kg.; format: functional; conditions: route subcutaneous; in short: as §6
Mus musculus [33] = experiment: Brain penetration index is the ratio of the uptake in brain/liver X 100, 5 min after sc administration of 41 mg/kg of the [14C]-compound.; format: functional; conditions: route subcutaneous; in short: as §4
Mus musculus [34] = experiment: Anticonvulsant activity is the ability to delay the onset of bicuculline induced seizures in mouse at 24 hr after pretreament with compound (25 mg/kg, ip); format: functional; in short: as §2
Mus musculus [35] = experiment: Anticonvulsant activity is the ability to delay the onset of bicuculline induced seizures in mouse at 24 hr after pretreament with compound (50 mg/kg, ip); format: functional; in short: as §2
Mus musculus [36] = experiment: Uptake of the [14C]-compound in mouse brain 5 minutes after sc administration of 90 mg/kg.; format: functional; conditions: route subcutaneous; in short: as §5
Mus musculus [37] = experiment: Evaluation of General motor activity in mouse 60 mins postinjection (ip) of 36 mg/kg =; format: functional; in short: as §1
Mus musculus [38] = experiment: Anticonvulsant activity is the ability to delay the onset of bicuculline induced seizures in mouse at 24 hr after pretreament with compound (17 mg/kg, ip); format: functional; in short: as §2
Mus musculus [39] = experiment: Uptake of the [14C]-compound in mouse brain 15 minutes after sc administration of 90 mg/kg.; format: functional; conditions: route subcutaneous; in short: as §5
Mus musculus [40] = experiment: Anticonvulsant activity is the ability to increase the survival time of mouse ssubjected to bicuculline induced seizures at 24 hr after pretreament with compound (36 mg/kg, ip); format: functional
Mus musculus [41] = experiment: Anticonvulsant activity is the ability to delay the onset of bicuculline induced seizures in mouse at 24 hr after pretreament with compound (36 mg/kg, ip); format: functional; in short: as §2
Mus musculus [42] = experiment: Anticonvulsant activity is the ability to increase the survival time of mouse ssubjected to bicuculline induced seizures at 24 hr after pretreament with compound (12 mg/kg, ip); format: functional
Mus musculus [43] = experiment: Evaluation of General motor activity in mouse 60 mins postinjection (ip) of 12 mg/kg; format: functional; in short: as §1
Mus musculus [44] = experiment: Anticonvulsant activity is the ability to increase the survival time of mouse ssubjected to bicuculline induced seizures at 24 hr after pretreament with compound (50 mg/kg, ip); format: functional
Mus musculus [45] = experiment: Uptake of the [14C]-compound in mouse liver 5 minutes after sc administration of 90 mg/kg.; format: functional; conditions: route subcutaneous; in short: as §6
Mus musculus [46] = experiment: Uptake of the [14C]-compound in mouse brain 45 minutes after sc administration of 90 mg/kg.; format: functional; conditions: route subcutaneous; in short: as §5
Mus musculus [47] = experiment: Anticonvulsant activity is the ability to increase the survival time of mouse ssubjected to bicuculline induced seizures at 24 hr after pretreament with compound (25 mg/kg, ip); format: functional
Mus musculus [48] = experiment: Brain penetration index is the ratio of the uptake in brain/liver X 100, 5 min after sc administration of 90 mg/kg of the [14C]-compound.; format: functional; conditions: route subcutaneous; in short: as §4
Mus musculus [49] = experiment: Anticonvulsant activity is the ability to increase the survival time of mouse ssubjected to bicuculline induced seizures at 24 hr after pretreament with compound (17mg/kg, ip); format: functional
Mus musculus [50] = experiment: Anticonvulsant activity is the ability to delay the onset of bicuculline induced seizures in mouse at 24 hr after pretreament with compound (12mg/kg, ip); format: functional; in short: as §2

NCCCC(=O)O [GAMMA-AMINOBUTYRIC ACID]
Motor activity (Mus musculus [1]): 100
K [2]: 0.004

CC(C)CCCC(C)C1CCC2C3CC=C4CC(OC(=O)CCCN)CCC4(C)C3CCC12C (configuration not stated)
K [3]: 110
Survival time (Mus musculus [4]): 101 and 109
Motor activity (Mus musculus [5]): 15
Survival time (Mus musculus [6]): 104
IC50 [7]: 10 µM
Onset seizure (Mus musculus [8]): 130
Brain concentration (Mus musculus [9]): 0.79 nmol/g
Amount of unreacted substrate (Rattus norvegicus [10]): 53
Brain penetration index (Mus musculus [11]): 25%
Motor activity (Mus musculus [12]): 49
Onset seizure (Mus musculus [13]): 137
Onset seizure (Mus musculus [14]): 129
Brain concentration (Mus musculus [15]): 0.6 nmol/g
Amount of unreacted substrate (Rattus norvegicus [16]): 43.5
Brain concentration (Mus musculus [17]): 0.17 nmol/g
Survival time (Mus musculus [18]): 95
Brain concentration (Mus musculus [19]): 0.67 nmol/g
Amount of unreacted substrate (Rattus norvegicus [20]): 34.5
Liver concentration (Mus musculus [21]): 0.69 nmol/g
Motor activity (Mus musculus [22]): 67
Onset seizure (Mus musculus [23]): 120

CCCCOC(=O)CCCN
Motor activity (Mus musculus [24]): 89
Motor activity (Mus musculus [25]): 83
Liver concentration (Mus musculus [26]): 28 nmol/g
Brain penetration index (Mus musculus [27]): 74%
Brain concentration (Mus musculus [28]): 19.2 nmol/g

C[C@@H]1CC2C3CCC4=CC(=O)C=CC4(C)C3(F)C(O)CC2(C)C1(O)C(=O)COC(=O)CCCN (some centres not stated)
K [3]: 0.9
Brain concentration (Mus musculus [29]): 8.7 nmol/g
Brain concentration (Mus musculus [30]): 21.5 nmol/g
Motor activity (Mus musculus [31]): 94
Liver concentration (Mus musculus [32]): 10.8 nmol/g
Brain penetration index (Mus musculus [33]): 81%

CC/C=C/C/C=C/C/C=C/CCCCCCCCOC(=O)CCCN
Onset seizure (Mus musculus [34]): 78
Onset seizure (Mus musculus [35]): 40
Brain concentration (Mus musculus [36]): 3.5 nmol/g
Motor activity (Mus musculus [37]): 74
Onset seizure (Mus musculus [38]): 73
Brain concentration (Mus musculus [39]): 11 nmol/g
Survival time (Mus musculus [40]): 62
Onset seizure (Mus musculus [41]): 50
Survival time (Mus musculus [42]): 118
Motor activity (Mus musculus [43]): 90
IC50 [7]: 40 µM
Survival time (Mus musculus [44]): 63
Liver concentration (Mus musculus [45]): 142 nmol/g
Brain concentration (Mus musculus [46]): 24.9 nmol/g
Survival time (Mus musculus [47]): 68
Brain penetration index (Mus musculus [48]): 2%
Survival time (Mus musculus [49]): 111
Onset seizure (Mus musculus [50]): 102
